Measured values reported in ChEMBL document CHEMBL3875168, “Synthesis and apoptosis inducing studies of triazole linked 3-benzylidene isatin derivatives” (Eur J Med Chem, 2016).
Activity calls are given as the source filed them. The rule behind the calls is not given here.

What was measured:
[1] = Cytotoxicity against human DU145 cells assessed as cell growth inhibition after 48 hrs by MTT assay; assay type: functional, cell-based; settings: DU-145, 48 h
Procedure, shortened: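 Cell lines (NCCS) grown in DMEM or RPMI with 10% FBS and antibiotic-antimycotic at 37 °C, 5% CO2, 90% humidity. Cells seeded at 3-5×10^3 per well, treated 48 h with serial dilutions in medium beside vehicle control. Medium replaced with MTT (0.5 mg/mL) for 4 h, absorbance read at 570 nm. IC50 taken from concentration-response curves; sunitinib served as reference.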

[2] = Cell cycle arrest in human DU145 cells assessed as accumulation at G2/M phase at 5 uM after 24 hrs by propidium iodide staining-based flow cytometry (reference value: 29.66%); assay type: functional; settings: DU-145
Procedure, shortened: (§1)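 Compound given to DU145 at 2.5 and 5.0 μM for 24 h alongside untreated cells. Cells harvested, PBS-washed, fixed in ice-cold 70% ethanol, then stained 30 min at 37 °C in the dark with propidium iodide (50 μg/mL) plus RNase A (20 μg/mL) in 0.1% Triton X-100. About 10000 events per sample read by flow cytometry; a representative of three independent experiments is shown.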

[3] = Cell cycle arrest in human DU145 cells assessed as accumulation at G2/M phase at 2.5 uM after 24 hrs by propidium iodide staining-based flow cytometry (reference value: 29.66%); assay type: functional; settings: DU-145; procedure, shortened: as §1
DU-145 [4] = experiment: Induction of apoptosis in human DU145 cells assessed as late apoptotic cells at 5 uM after 24 hrs by Annexin V-FITC/propidium iodide staining based flow cytometry (reference value: 5.4%); assay type: functional
[5] = Cell cycle arrest in human DU145 cells assessed as accumulation at G0/G1 phase at 5 uM after 24 hrs by propidium iodide staining-based flow cytometry (reference value: 62.81%); assay type: functional; settings: DU-145; procedure, shortened: as §1
DU-145 [6] = experiment: Induction of morphological changes in human DU145 cells assessed as membrane blebbing at 1.25 to 5 uM after 48 hrs by acridine orange/ethidium bromide-dual staining based fluorescence microscopic method; assay type: functional, cell-based
Procedure, shortened: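 DU145 plated at 1×10^6 cells/mL, treated at several concentrations and kept 48 h at 37 °C in 5% CO2. Equal volumes of acridine orange and ethidium bromide (10 μg/mL) added, and cells imaged within 10 min by fluorescence microscopy (excitation 488 nm, emission 550 nm) at 200x.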

[7] = Cell cycle arrest in human DU145 cells assessed as accumulation at G0/G1 phase at 2.5 uM after 24 hrs by propidium iodide staining-based flow cytometry (reference value: 62.81%); assay type: functional; settings: DU-145; procedure, shortened: as §1
DU-145 [8] = experiment: Induction of apoptosis in human DU145 cells assessed as increase in Bax level after 48 hrs by Western blot analysis; assay type: functional, cell-based
DU-145 [9] = experiment: Induction of apoptosis in human DU145 cells assessed as late apoptotic cells at 2.5 uM after 24 hrs by Annexin V-FITC/propidium iodide staining based flow cytometry (reference value: 5.4%); assay type: functional
DU-145 [10] = experiment: Induction of apoptosis in human DU145 cells assessed as increase in cleaved PARP level after 48 hrs by Western blot analysis; assay type: functional, cell-based
DU-145 [11] = experiment: Induction of apoptosis in human DU145 cells assessed as early apoptotic cells at 1.25 uM after 24 hrs by Annexin V-FITC/propidium iodide staining based flow cytometry (reference value: 2.14%); assay type: functional
[12] = Cytotoxicity against human RWPE1 cells assessed as cell growth inhibition after 48 hrs by MTT assay; assay type: toxicity, cell-based, RWPE-1
DU-145 [13] = experiment: Induction of apoptosis in human DU145 cells assessed as increase in necrotic cells after 24 hrs by Annexin V-FITC/propidium iodide staining based flow cytometry; assay type: functional, cell-based
[14] = Cell cycle arrest in human DU145 cells assessed as accumulation at S phase at 2.5 uM after 24 hrs by propidium iodide staining-based flow cytometry (reference value: 10.3%); assay type: functional; settings: DU-145; procedure, shortened: as §1

Molecule `O=C1Nc2ccc(C(c3ccccc3)c3ccccc3)cc2/C1=C/c1cccc(OCc2cn(Cc3ccccc3)nn2)c1` has an IC50 [1] of 3.7 µM, an Activity [2] of 48% and an Activity [3] of 43.7%. The Activity (DU-145 [4]) was 25%, the Activity [5] was 10.1% and the Activity (DU-145 [6]) was “Active”. For the same molecule, the Activity [7] was 14.8%, the Activity (DU-145 [8]) was “Active” and the Activity (DU-145 [9]) was 13%. For the same molecule, the Activity (DU-145 [10]) was “Active”, the Activity (DU-145 [11]) was 12.6% and the IC50 at 48 h [12] was 21.4 µM. The Activity (DU-145 [13]) was “Dose-dependent effect” and the Activity [14] was 12.7%.
